How the values were obtained:
Plasmodium falciparum [1] = test: Antiplasmodial activity against chloroquine-resistant Plasmodium falciparum W2 after 72 hrs by lactate dehydrogenase assay; type: functional, organism-based; settings: W2, 72 h
In short: (§1)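 Asynchronous blood-stage cultures at 1–1.5% parasitemia and 1% final hematocrit in human A+ RBCs, RPMI 1640 with 1% AlbuMax, hypoxanthine, HEPES and glutamine. Serial dilutions from DMSO stocks, final DMSO <1%. Incubated 72 h at 37 °C under 1% O₂/5% CO₂. IC50 is the mean of ≥3 experiments in duplicate.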

[2] = target: T1, Phosphoethanolamine N-methyltransferase (Plasmodium falciparum) (UniProt Q8IDQ9); test: Inhibition of plasmodium falciparum phosphoethanolamine N-methyltransferase expressed in Escherichia coli assessed as remaining enzyme activity at 100 uM using phosphoethanolamine as substrate and [methyl-14C] SAM by radiochemical assay
T1 sequence (whole entry): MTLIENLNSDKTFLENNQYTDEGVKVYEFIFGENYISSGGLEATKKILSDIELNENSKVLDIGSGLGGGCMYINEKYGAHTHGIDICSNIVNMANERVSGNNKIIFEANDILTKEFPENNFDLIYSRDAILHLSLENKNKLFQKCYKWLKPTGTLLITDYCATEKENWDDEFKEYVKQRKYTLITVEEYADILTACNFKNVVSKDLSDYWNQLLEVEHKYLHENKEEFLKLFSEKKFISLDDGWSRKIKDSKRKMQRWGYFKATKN
In short: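 Recombinant PfPMT purified from E. coli, 2 μg per 100 μL reaction. Buffer 0.1 M HEPES-KOH pH 8.0, 2 mM Na2EDTA, 10% glycerol, 5% DMSO, with 30 μM SAM (100 nCi [methyl-14C]SAM) and 55 μM phosphoethanolamine; radiochemical read-out.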

Plasmodium falciparum [3] = test: Antiplasmodial activity against chloroquine-sensitive Plasmodium falciparum D10 after 72 hrs by lactate dehydrogenase assay; type: functional, organism-based; settings: D10, 72 h; in short: as §1
Plasmodium falciparum [4] = test: Gametocytocidal activity against Plasmodium falciparum 3D7 elo1-pfs16-CBG99 late-stage (4 to 5) gametocytes assessed as inhibition of parasite viability after 72 hrs by luciferase reporter assay; type: functional, organism-based; settings: 3D7 elo1-pfs16-CBG99, 72 h
In short: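 Transgenic 3D7elo1-pfs16-CBG99 gametocytes express CBG99 luciferase from the pfs16 promoter. Stage IV–V gametocytes (Giemsa-checked) were exposed at day 8–10 after NAG addition to serial dilutions in complete medium for 72 h. Samples at 2% haematocrit were then mixed 1:1 with D-luciferin (1 mM, pH 5.5 citrate) for 10 min and luminescence was read. IC50 came from non-linear regression, mean of ≥3 experiments in duplicate.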

[5] = Cytotoxicity against mouse NIH/3T3 cells after 24 hrs by neutral red uptake assay; type: cell-based, NIH3T3; settings: read-out: TC50
In short: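 NIH3T3 cells exposed for 24 h; viability by neutral red uptake. Mean of three experiments, six replicates each.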

Plasmodium falciparum [6] = test: Antiplasmodial activity against asexual blood stage Plasmodium falciparum NF54 after 72 hrs by SYBR green-based fluorometric analysis; type: functional, organism-based; settings: NF54, 72 h
In short: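 Asexual NF54 seeded at 0.83% parasitaemia, 1.5% haematocrit, in RPMI1640 with 10% human serum. Serial dilutions, final DMSO 0.1%. Incubated 72 h at 37 °C under 3% O2, 4% CO2, then read by SYBR Green fluorescence.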

Plasmodium falciparum [7] = test: Gametocytocidal activity against Plasmodium falciparum NF54 HGL gametocytes assessed as inhibition of parasite viability after 72 hrs by ONE-Glo reagent based luminescence assay; type: functional, organism-based
In short: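 NF54 gametocytes raised in 5% haematocrit RPMI1640/10% human serum, with 50 mM NAG on days 4–9. Mainly stage IV gametocytes isolated on day 11 by Percoll gradient and seeded at 5000 cells/well, final DMSO 0.1%. Incubated 72 h at 37 °C, 3% O2, 4% CO2; viability by ONE-Glo luminescence.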

Compound	IC50 (Plasmodium falciparum [1]) [nM]	Activity [2] [%]	IC50 (Plasmodium falciparum [3]) [nM]	IC50 (Plasmodium falciparum [4]) [nM]	CC50 at 24 h [5] [nM]	IC50 (Plasmodium falciparum [6]) [nM]	IC50 (Plasmodium falciparum [7]) [nM]
C[N+](C)(CCCNCc1ccc(-c2ccc(Cl)cc2Br)o1)Cc1ccccc1	660	95.8	550	4800	–	–	–
Clc1ccc(-c2nnc(CNCC3CCNCC3)[nH]2)cc1	> 13000	–	> 13000	> 13000	–	–	–
Clc1ccccc1-c1ccc(CNCC2CCNCC2)o1	4300	–	2100	5900	–	–	–
Fc1ccc(-c2ccc(CNCC3CCNCC3)o2)cc1	7900	–	2100	6000	–	–	–
Clc1cc(Br)ccc1-c1ccc(CNCC2CCNCC2)s1	2200	–	730	850	< 5000	280	20
Oc1ccccc1-c1ccc(CNCC2CCNCC2)o1	9600	–	4400	8300	7000	260	290
FC(F)(F)c1ccc(-c2cccc(CNCC3CCNCC3)n2)cc1	3400	–	460	4000	–	–	–
Clc1cc(-c2ccccc2)ccc1-c1ccc(CNCC2CCNCC2)o1	3000	–	1000	1400	5000	–	–
CN(C)CCCNCc1ccc(-c2ccc(Br)cc2Cl)o1	1400	–	1200	1100	5000	–	–
N#Cc1ccc(-c2ccc(CNCC3CCNCC3)o2)cc1	6300	73.2	1100	18400	–	–	–
